Measured values from ChEMBL document CHEMBL4732237, “Discovery of 4-alkoxy-2-aryl-6,7-dimethoxyquinolines as a new class of topoisomerase I inhibitors endowed with potent in vitro anticancer activity” (2021).

Test system: MDA-MB-231
Test: Growth inhibition of human MDA-MB-231 cells at 10 uM incubated for 48 hrs by sulforhodamine B assay relative to control
Type: functional
Details: read-out: GI
Outline: (§1)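 NCI-60 single-dose screen. Cells were grown in RPMI 1640 with 5% FBS and 2 mM L-glutamine and plated 24 h before drug addition. Compound was added at one concentration in DMSO-derived medium and incubated for 48 h at 37 °C in 5% CO2. Read-out was SRB protein stain at 515 nm. Result is percent growth versus the no-drug control and the time-zero cell count; values below 0 indicate lethality.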

Row | SMILES | inhibition of growth at 10 µM [%]
1 | COc1cc2nc(-c3ccc(Cl)cc3)cc(OCCN3CCCCC3)c2cc1OC | 3
2 | COc1cc2nc(-c3ccc(C(F)(F)F)cc3)cc(OCCN3CCCCC3)c2cc1OC | 13
3 | COc1cc2nc(-c3cccs3)cc(OCCCN3CCC(O)CC3)c2cc1OC | 20
4 | COc1cc2nc(-c3ccc(C(F)(F)F)cc3)cc(OCCN3CCCC3)c2cc1OC | 13
5 | COc1cc2nc(-c3ccc(C(F)(F)F)cc3)cc(OCCN3CCOCC3)c2cc1OC | 13
6 | COc1cc2nc(-c3ccc(Cl)cc3)cc(OCCN3CCC(O)CC3)c2cc1OC | 3

Test system: MCF7
Test: Growth inhibition of human MCF7 cells at 10 uM incubated for 48 hrs by sulforhodamine B assay relative to control
Type: functional
Details: read-out: GI
Outline: as §1

Row | SMILES | inhibition of growth at 10 µM [%]
7 | COc1cc2nc(-c3ccc(Cl)cc3)cc(OCCN3CCCCC3)c2cc1OC | 3
8 | COc1cc2nc(-c3ccc(C(F)(F)F)cc3)cc(OCCN3CCCCC3)c2cc1OC | 13
9 | COc1cc2nc(-c3cccs3)cc(OCCCN3CCC(O)CC3)c2cc1OC | 20
10 | COc1cc2nc(-c3ccc(C(F)(F)F)cc3)cc(OCCN3CCCC3)c2cc1OC | 13
11 | COc1cc2nc(-c3ccc(C(F)(F)F)cc3)cc(OCCN3CCOCC3)c2cc1OC | 13
12 | COc1cc2nc(-c3ccc(Cl)cc3)cc(OCCN3CCC(O)CC3)c2cc1OC | 3

Test system: RXF 393
Test: Growth inhibition of human RXF 393 cells at 10 uM incubated for 48 hrs by sulforhodamine B assay relative to control
Type: functional
Details: read-out: GI
Outline: (§2)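 NCI one-dose screen. Cells grown in RPMI 1640 with 5% FBS and 2 mM L-glutamine, plated and incubated 24 h at 37 °C, 5% CO2. DMSO-dissolved drug added, then 48 h further incubation. Adherent cells fixed with cold TCA, suspension cells fixed after settling. Stained with 0.4% SRB, absorbance read at 515 nm. Reported as percent growth relative to no-drug control and time-zero cell number.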

Row | SMILES | inhibition of growth at 10 µM [%]
13 | COc1cc2nc(-c3ccc(Cl)cc3)cc(OCCN3CCCCC3)c2cc1OC | 3
14 | COc1cc2nc(-c3ccc(C(F)(F)F)cc3)cc(OCCN3CCCCC3)c2cc1OC | 13
15 | COc1cc2nc(-c3cccs3)cc(OCCCN3CCC(O)CC3)c2cc1OC | 20
16 | COc1cc2nc(-c3ccc(C(F)(F)F)cc3)cc(OCCN3CCCC3)c2cc1OC | 13
17 | COc1cc2nc(-c3ccc(C(F)(F)F)cc3)cc(OCCN3CCOCC3)c2cc1OC | 13
18 | COc1cc2nc(-c3ccc(Cl)cc3)cc(OCCN3CCC(O)CC3)c2cc1OC | 3

Test system: NCI-H226
Test: Growth inhibition of human NCI-H226 cells at 10 uM incubated for 48 hrs by sulforhodamine B assay relative to control
Type: functional
Details: read-out: GI
Outline: as §2

Row | SMILES | inhibition of growth at 10 µM [%]
19 | COc1cc2nc(-c3ccc(Cl)cc3)cc(OCCN3CCCCC3)c2cc1OC | 3
20 | COc1cc2nc(-c3ccc(C(F)(F)F)cc3)cc(OCCN3CCCCC3)c2cc1OC | 13
21 | COc1cc2nc(-c3cccs3)cc(OCCCN3CCC(O)CC3)c2cc1OC | 20
22 | COc1cc2nc(-c3ccc(C(F)(F)F)cc3)cc(OCCN3CCCC3)c2cc1OC | 13
23 | COc1cc2nc(-c3ccc(C(F)(F)F)cc3)cc(OCCN3CCOCC3)c2cc1OC | 13
24 | COc1cc2nc(-c3ccc(Cl)cc3)cc(OCCN3CCC(O)CC3)c2cc1OC | 3

Test system: U-251
Test: Growth inhibition of human U-251 cells at 10 uM incubated for 48 hrs by sulforhodamine B assay relative to control
Type: functional
Details: read-out: GI
Outline: (§3)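 NCI one-dose screen across a 59-line panel. Cells were grown in RPMI 1640 with 5% FBS and 2 mM L-glutamine, plated and pre-incubated 24 h, then exposed to drug for 48 h at 37 °C, 5% CO2. Adherent cells were fixed with cold TCA (10% final), stained with 0.4% SRB in 1% acetic acid and read at 515 nm. Result is percent growth relative to no-drug control and time-zero cell count.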

Row | SMILES | inhibition of growth at 10 µM [%]
25 | COc1cc2nc(-c3ccc(Cl)cc3)cc(OCCN3CCCCC3)c2cc1OC | 3
26 | COc1cc2nc(-c3ccc(C(F)(F)F)cc3)cc(OCCN3CCCCC3)c2cc1OC | 13
27 | COc1cc2nc(-c3cccs3)cc(OCCCN3CCC(O)CC3)c2cc1OC | 20
28 | COc1cc2nc(-c3ccc(C(F)(F)F)cc3)cc(OCCN3CCCC3)c2cc1OC | 13
29 | COc1cc2nc(-c3ccc(C(F)(F)F)cc3)cc(OCCN3CCOCC3)c2cc1OC | 13
30 | COc1cc2nc(-c3ccc(Cl)cc3)cc(OCCN3CCC(O)CC3)c2cc1OC | 3

Test system: M14
Test: Growth inhibition of human M14 cells at 10 uM incubated for 48 hrs by sulforhodamine B assay relative to control
Type: functional
Details: read-out: GI
Outline: as §1

Row | SMILES | inhibition of growth at 10 µM [%]
31 | COc1cc2nc(-c3ccc(Cl)cc3)cc(OCCN3CCCCC3)c2cc1OC | 3
32 | COc1cc2nc(-c3ccc(C(F)(F)F)cc3)cc(OCCN3CCCCC3)c2cc1OC | 13
33 | COc1cc2nc(-c3cccs3)cc(OCCCN3CCC(O)CC3)c2cc1OC | 20
34 | COc1cc2nc(-c3ccc(C(F)(F)F)cc3)cc(OCCN3CCCC3)c2cc1OC | 13
35 | COc1cc2nc(-c3ccc(C(F)(F)F)cc3)cc(OCCN3CCOCC3)c2cc1OC | 13
36 | COc1cc2nc(-c3ccc(Cl)cc3)cc(OCCN3CCC(O)CC3)c2cc1OC | 3

Test system: SK-OV-3
Test: Growth inhibition of human SK-OV-3 cells at 10 uM incubated for 48 hrs by sulforhodamine B assay relative to control
Type: functional
Details: read-out: GI
Outline: as §2

Row | SMILES | inhibition of growth at 10 µM [%]
37 | COc1cc2nc(-c3ccc(Cl)cc3)cc(OCCN3CCCCC3)c2cc1OC | 3
38 | COc1cc2nc(-c3ccc(C(F)(F)F)cc3)cc(OCCN3CCCCC3)c2cc1OC | 13
39 | COc1cc2nc(-c3cccs3)cc(OCCCN3CCC(O)CC3)c2cc1OC | 20
40 | COc1cc2nc(-c3ccc(C(F)(F)F)cc3)cc(OCCN3CCCC3)c2cc1OC | 13
41 | COc1cc2nc(-c3ccc(C(F)(F)F)cc3)cc(OCCN3CCOCC3)c2cc1OC | 13
42 | COc1cc2nc(-c3ccc(Cl)cc3)cc(OCCN3CCC(O)CC3)c2cc1OC | 3

Test system: COLO 205
Test: Growth inhibition of human COLO 205 cells at 10 uM incubated for 48 hrs by sulforhodamine B assay relative to control
Type: functional
Details: read-out: GI
Outline: as §1

Row | SMILES | inhibition of growth at 10 µM [%]
43 | COc1cc2nc(-c3ccc(Cl)cc3)cc(OCCN3CCCCC3)c2cc1OC | 3
44 | COc1cc2nc(-c3ccc(C(F)(F)F)cc3)cc(OCCN3CCCCC3)c2cc1OC | 13
45 | COc1cc2nc(-c3cccs3)cc(OCCCN3CCC(O)CC3)c2cc1OC | 20
46 | COc1cc2nc(-c3ccc(C(F)(F)F)cc3)cc(OCCN3CCCC3)c2cc1OC | 13
47 | COc1cc2nc(-c3ccc(C(F)(F)F)cc3)cc(OCCN3CCOCC3)c2cc1OC | 13
48 | COc1cc2nc(-c3ccc(Cl)cc3)cc(OCCN3CCC(O)CC3)c2cc1OC | 3

Test system: UO-31
Test: Growth inhibition of human UO-31 cells at 10 uM incubated for 48 hrs by sulforhodamine B assay relative to control
Type: functional
Details: read-out: GI
Outline: as §3

Row | SMILES | inhibition of growth at 10 µM [%]
49 | COc1cc2nc(-c3ccc(Cl)cc3)cc(OCCN3CCCCC3)c2cc1OC | 3
50 | COc1cc2nc(-c3ccc(C(F)(F)F)cc3)cc(OCCN3CCCCC3)c2cc1OC | 13
51 | COc1cc2nc(-c3cccs3)cc(OCCCN3CCC(O)CC3)c2cc1OC | 20
52 | COc1cc2nc(-c3ccc(C(F)(F)F)cc3)cc(OCCN3CCCC3)c2cc1OC | 13
53 | COc1cc2nc(-c3ccc(C(F)(F)F)cc3)cc(OCCN3CCOCC3)c2cc1OC | 13
54 | COc1cc2nc(-c3ccc(Cl)cc3)cc(OCCN3CCC(O)CC3)c2cc1OC | 3

Test system: MOLT-4
Test: Growth inhibition of human MOLT-4 cells at 10 uM incubated for 48 hrs by sulforhodamine B assay relative to control
Type: functional
Details: read-out: GI
Outline: as §2

Row | SMILES | inhibition of growth at 10 µM [%]
55 | COc1cc2nc(-c3ccc(Cl)cc3)cc(OCCN3CCCCC3)c2cc1OC | 3
56 | COc1cc2nc(-c3ccc(C(F)(F)F)cc3)cc(OCCN3CCCCC3)c2cc1OC | 13
57 | COc1cc2nc(-c3cccs3)cc(OCCCN3CCC(O)CC3)c2cc1OC | 20
58 | COc1cc2nc(-c3ccc(C(F)(F)F)cc3)cc(OCCN3CCCC3)c2cc1OC | 13
59 | COc1cc2nc(-c3ccc(C(F)(F)F)cc3)cc(OCCN3CCOCC3)c2cc1OC | 13
60 | COc1cc2nc(-c3ccc(Cl)cc3)cc(OCCN3CCC(O)CC3)c2cc1OC | 3

Test system: IGROV-1
Test: Growth inhibition of human IGROV-1 cells at 10 uM incubated for 48 hrs by sulforhodamine B assay relative to control
Type: functional
Details: read-out: GI
Outline: as §1

Row | SMILES | inhibition of growth at 10 µM [%]
61 | COc1cc2nc(-c3ccc(Cl)cc3)cc(OCCN3CCCCC3)c2cc1OC | 3
62 | COc1cc2nc(-c3ccc(C(F)(F)F)cc3)cc(OCCN3CCCCC3)c2cc1OC | 13
63 | COc1cc2nc(-c3cccs3)cc(OCCCN3CCC(O)CC3)c2cc1OC | 20
64 | COc1cc2nc(-c3ccc(C(F)(F)F)cc3)cc(OCCN3CCCC3)c2cc1OC | 13
65 | COc1cc2nc(-c3ccc(C(F)(F)F)cc3)cc(OCCN3CCOCC3)c2cc1OC | 13
66 | COc1cc2nc(-c3ccc(Cl)cc3)cc(OCCN3CCC(O)CC3)c2cc1OC | 3

Test system: A498
Test: Growth inhibition of human A498 cells at 10 uM incubated for 48 hrs by sulforhodamine B assay relative to control
Type: functional
Details: read-out: GI
Outline: as §3

Row | SMILES | inhibition of growth at 10 µM [%]
67 | COc1cc2nc(-c3ccc(Cl)cc3)cc(OCCN3CCCCC3)c2cc1OC | 3
68 | COc1cc2nc(-c3ccc(C(F)(F)F)cc3)cc(OCCN3CCCCC3)c2cc1OC | 13
69 | COc1cc2nc(-c3cccs3)cc(OCCCN3CCC(O)CC3)c2cc1OC | 20
70 | COc1cc2nc(-c3ccc(C(F)(F)F)cc3)cc(OCCN3CCCC3)c2cc1OC | 13
71 | COc1cc2nc(-c3ccc(C(F)(F)F)cc3)cc(OCCN3CCOCC3)c2cc1OC | 13
72 | COc1cc2nc(-c3ccc(Cl)cc3)cc(OCCN3CCC(O)CC3)c2cc1OC | 3

Test system: SF-295
Test: Growth inhibition of human SF-295 cells at 10 uM incubated for 48 hrs by sulforhodamine B assay relative to control
Type: functional
Details: read-out: GI
Outline: as §2

Row | SMILES | inhibition of growth at 10 µM [%]
73 | COc1cc2nc(-c3ccc(Cl)cc3)cc(OCCN3CCCCC3)c2cc1OC | 3
74 | COc1cc2nc(-c3ccc(C(F)(F)F)cc3)cc(OCCN3CCCCC3)c2cc1OC | 13
75 | COc1cc2nc(-c3cccs3)cc(OCCCN3CCC(O)CC3)c2cc1OC | 20
76 | COc1cc2nc(-c3ccc(C(F)(F)F)cc3)cc(OCCN3CCCC3)c2cc1OC | 13
77 | COc1cc2nc(-c3ccc(C(F)(F)F)cc3)cc(OCCN3CCOCC3)c2cc1OC | 13
78 | COc1cc2nc(-c3ccc(Cl)cc3)cc(OCCN3CCC(O)CC3)c2cc1OC | 3
